One data set has as its system Giardia intestinalis. Put plainly: Antiparasitic activity against Giardia lamblia Portland 1 after 48 hrs by MTT assay. Conditions: Giardia duodenalis, Portland 1, 48 h. The class given is functional, organism-based. Put shortly: (§1)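 Trophozoite cultures grown in 96-well plates at 37 °C for 24 h, then serial two-fold dilutions (0.9-15 μg/cm³) added from DMSO stocks, 0.5% DMSO as 100%-growth control. Incubated 48 h, then MTT 4 h at 37 °C in dark. Dissolved in DMSO, A570 read. IC50 from sigmoid dose-response. Run in duplicate, three independent experiments in triplicate.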

In another data set the test system is Trichomonas vaginalis. Put plainly: Antiparasitic activity against Trichomonas vaginalis 162 after 48 hrs by MTT assay. It is filed as functional, organism-based. Conditions: Trichomonas vaginalis, 162, 48 h. The gist of the method: as §1
A short description of data set [1]: Cytotoxicity against HEK293 cells after 18 hrs by MTT assay. The class given is cell-based. Conditions: human.
Data set [2] in a line: Cytotoxicity against human HeLa cells after 18 hrs by MTT assay. It is filed as cell-based. The gist of the method: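 Cells (5×10^4/well) seeded in RPMI-1640 with 10% FBS, overnight at 37 °C. Compounds added at 100 to 1.56 µM for 18 h at 37 °C. MTT (5 mg/ml in PBS) added for 3-4 h, formazan dissolved in DMSO. CC50 is the concentration giving 50% growth inhibition relative to untreated cells.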

The nature of data set [3]: Selectivity index, ratio of CC50 for HEK293 cells to IC50 for Giardia lamblia Portland 1. It is filed as functional.
Data set [4] is described as follows: Selectivity index, ratio of CC50 for human HeLa cells to IC50 for Giardia lamblia Portland 1. It is filed as functional.
Data set [5] is described as follows: Selectivity index, ratio of CC50 for HEK293 cells to IC50 for Trichomonas vaginalis 162. The class given is functional.
A short description of data set [6]: Selectivity index, ratio of CC50 for human HeLa cells to IC50 for Trichomonas vaginalis 162. It is filed as functional.

The structures appear in SMILES notation.

In the case of `O=C(/C=C/c1ccccc1)c1ccc(OCc2cn(CCC[Si]34OCCN(CCO3)CCO4)nn2)cc1`, the IC50 in the data set on Giardia intestinalis came out at 59.7 µM; in the data set on Trichomonas vaginalis, 27.2 µM.

`Cc1ccc(/C=C/C(=O)c2ccc(OCc3cn(CCC[Si]45OCCN(CCO4)CCO5)nn3)cc2)cc1`: the values for the IC50 in the data set on Giardia intestinalis and in the data set on Trichomonas vaginalis were 33.2 µM and 24.8 µM, respectively. For the same molecule, the CC50 at 18 h in data set [1] is 198 µM; in data set [2], 189 µM. The “Ratio CC50/IC50” value in data set [3] is reported as 5.95; in data set [4], 5.68; in data set [5] it was 7.97; in data set [6], 7.61.

For the molecule `Cc1ncc([N+](=O)[O-])n1CCO` [METRONIDAZOLE], the IC50 with Giardia intestinalis was determined as 62.5 µM; in the data set with Trichomonas vaginalis, 55.9 µM.

`COc1ccc(/C=C/C(=O)c2ccccc2OCc2cn(CCC[Si]34OCCN(CCO3)CCO4)nn2)c(OC)c1`: the results for the IC50 in the data set with Giardia intestinalis and in the data set on Trichomonas vaginalis were 35.4 µM and 22.1 µM, respectively.

Turning to `O=C(/C=C/c1ccc(Cl)cc1)c1ccccc1OCc1cn(CCC[Si]23OCCN(CCO2)CCO3)nn1`, the figures for the half-maximal inhibitory concentration (IC50) with Giardia intestinalis and in the data set on Trichomonas vaginalis were 33.9 µM and 22.3 µM, respectively.

In the case of `O=C(/C=C/c1ccccc1)c1ccccc1OCc1cn(CCC[Si]23OCCN(CCO2)CCO3)nn1`, the IC50 with Giardia intestinalis stood at 28.1 µM; in the data set with Trichomonas vaginalis it was 23.3 µM. Besides, the results for the CC50 at 18 h in data set [1] and in data set [2] were 208 µM and 238 µM, respectively. Also, the “Ratio CC50/IC50” value is reported as 7.41 in data set [3], 8.48 in data set [4], 8.94 in data set [5] and 10.23 in data set [6].

In the case of `COc1ccc(/C=C/C(=O)c2ccccc2OCc2cn(CCC[Si]34OCCN(CCO3)CCO4)nn2)c(OC)c1OC`, half-maximal inhibition in the data set on Trichomonas vaginalis (IC50) required 21.3 µM. In addition, the CC50 at 18 h in data set [1] is 285 µM; in data set [2] it was 232 µM. Moreover, the “Ratio CC50/IC50” value in data set [5] worked out at 13.39; in data set [6] it was 10.92.

As for `O=C(/C=C/c1ccc(Cl)cc1)c1ccc(OCc2cn(CCC[Si]34OCCN(CCO3)CCO4)nn2)cc1`, the IC50 in the data set on Giardia intestinalis was determined as 33.1 µM; in the data set on Trichomonas vaginalis, 21.9 µM.

The molecule `COc1ccccc1/C=C/C(=O)c1ccccc1OCc1cn(CCC[Si]23OCCN(CCO2)CCO3)nn1` registered an IC50 in the data set with Trichomonas vaginalis of 23.8 µM.

On to `COc1ccc(/C=C/C(=O)c2cccc(OCc3cn(CCC[Si]45OCCN(CCO4)CCO5)nn3)c2)cc1`, for which the IC50 in the data set with Trichomonas vaginalis was 30.3 µM. In addition, the CC50 at 18 h in data set [1] amounted to 267 µM; in data set [2] it was 203 µM. Besides, the “Ratio CC50/IC50” value in data set [5] came to 8.81; in data set [6], 6.7.

Consider `Cc1ccc(/C=C/C(=O)c2cccc(OCc3cn(CCC[Si]45OCCN(CCO4)CCO5)nn3)c2)cc1`, for which the IC50 in the data set on Giardia intestinalis was found to be 131 µM; in the data set on Trichomonas vaginalis it was 101 µM.

For the molecule `Cc1ccc(/C=C/C(=O)c2ccccc2OCc2cn(CCC[Si]34OCCN(CCO3)CCO4)nn2)cc1`, the results for the half-maximal inhibitory concentration (IC50) with Giardia intestinalis and in the data set on Trichomonas vaginalis were 48 µM and 50 µM, respectively.

`COc1ccc(/C=C/C(=O)c2ccc(OCc3cn(CCC[Si]45OCCN(CCO4)CCO5)nn3)cc2)c(OC)c1OC`: the IC50 in the data set on Giardia intestinalis was 30.2 µM; in the data set with Trichomonas vaginalis, 18.2 µM. The CC50 at 18 h came out at 270 µM in data set [1] and 227 µM in data set [2]. Besides, the “Ratio CC50/IC50” value in data set [3] came out at 8.94; in data set [4], 7.53; in data set [5], 14.78; in data set [6], 12.46.

As for `COc1ccc(/C=C/C(=O)c2ccc(OCc3cn(CCC[Si]45OCCN(CCO4)CCO5)nn3)cc2)cc1`, the IC50 with Giardia intestinalis turned out to be 54.9 µM; with Trichomonas vaginalis, 21.6 µM.

Consider `COc1ccc(/C=C/C(=O)c2cccc(OCc3cn(CCC[Si]45OCCN(CCO4)CCO5)nn3)c2)c(OC)c1OC`, for which the IC50 was determined as 19.6 µM with Giardia intestinalis and 42.1 µM in the data set with Trichomonas vaginalis. The CC50 at 18 h turned out to be 328 µM in data set [1] and 340 µM in data set [2]. The “Ratio CC50/IC50” value is recorded as 16.74 in data set [3], 17.36 in data set [4], 7.79 in data set [5] and 8.07 in data set [6].

For `COc1ccc(/C=C/C(=O)c2ccc(OCc3cn(CCC[Si]45OCCN(CCO4)CCO5)nn3)cc2)c(OC)c1`, the IC50 in the data set with Giardia intestinalis stood at 31.9 µM; in the data set on Trichomonas vaginalis it was 22.9 µM.

As for `COc1ccccc1/C=C/C(=O)c1cccc(OCc2cn(CCC[Si]34OCCN(CCO3)CCO4)nn2)c1`, the IC50 was found to be 43.7 µM in the data set on Giardia intestinalis and 43.1 µM in the data set on Trichomonas vaginalis.

As for `COc1ccc(/C=C/C(=O)c2ccccc2OCc2cn(CCC[Si]34OCCN(CCO3)CCO4)nn2)cc1`, the IC50 in the data set on Giardia intestinalis worked out at 32.2 µM; in the data set on Trichomonas vaginalis, 26.7 µM.

On to `COc1ccc(/C=C/C(=O)c2cccc(OCc3cn(CCC[Si]45OCCN(CCO4)CCO5)nn3)c2)c(OC)c1`, for which the IC50 in the data set on Giardia intestinalis was 43.9 µM; in the data set with Trichomonas vaginalis, 43.8 µM.

As to `O=C(/C=C/c1ccccc1)c1cccc(OCc2cn(CCC[Si]34OCCN(CCO3)CCO4)nn2)c1`, the IC50 was 81 µM in the data set with Giardia intestinalis and 65.6 µM with Trichomonas vaginalis.

With `COc1ccccc1/C=C/C(=O)c1ccc(OCc2cn(CCC[Si]34OCCN(CCO3)CCO4)nn2)cc1`, the IC50 in the data set on Giardia intestinalis turned out to be 40.9 µM; in the data set on Trichomonas vaginalis, 22.7 µM.

On to `O=C(/C=C/c1ccc(Cl)cc1)c1cccc(OCc2cn(CCC[Si]34OCCN(CCO3)CCO4)nn2)c1`, for which the 50% inhibitory concentration (IC50) with Giardia intestinalis was 78.5 µM; with Trichomonas vaginalis, 55.7 µM.
